{
  "source": "ChEMBL document CHEMBL1127512",
  "about": "(J Med Chem, 1994)",
  "key": {"[1]": {"assay": "(§1) Antagonist potency at a concentration of 100 nM", "assay_type": "functional", "method_in_brief": "(§2)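 Electrically stimulated guinea pig ileal longitudinal muscle (ethylketazocine, morphine) and mouse vas deferens (DADLE). Antagonist 100 nM preincubated 15 min before standard agonist testing. IC50 ratio = agonist IC50 with antagonist divided by control agonist IC50 in the same preparation. For the kappa line, Ke = [antagonist]/(IC50 ratio − 1).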"}, "[2]": {"target": "Mu-type opioid receptor (Cavia porcellus, UniProt P97266)", "sequence (P97266 whole entry)": "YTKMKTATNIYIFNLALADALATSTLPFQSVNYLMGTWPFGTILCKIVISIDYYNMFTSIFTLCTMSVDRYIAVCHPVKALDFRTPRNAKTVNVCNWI", "assay": "The binding affinity against mu-opioid receptor using [3H]- DAMGO as radioligand", "method_in_brief": "(§3)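 Competition binding in guinea pig brain membranes against selective tritiated radioligands. Displacement of [3H]U69593 at kappa, [3H]DAMGO at mu, [3H]DPDPE at delta sites.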"}, "[3]": {"target": "Kappa-type opioid receptor (Cavia porcellus, UniProt P41144)", "sequence (P41144 whole entry)": "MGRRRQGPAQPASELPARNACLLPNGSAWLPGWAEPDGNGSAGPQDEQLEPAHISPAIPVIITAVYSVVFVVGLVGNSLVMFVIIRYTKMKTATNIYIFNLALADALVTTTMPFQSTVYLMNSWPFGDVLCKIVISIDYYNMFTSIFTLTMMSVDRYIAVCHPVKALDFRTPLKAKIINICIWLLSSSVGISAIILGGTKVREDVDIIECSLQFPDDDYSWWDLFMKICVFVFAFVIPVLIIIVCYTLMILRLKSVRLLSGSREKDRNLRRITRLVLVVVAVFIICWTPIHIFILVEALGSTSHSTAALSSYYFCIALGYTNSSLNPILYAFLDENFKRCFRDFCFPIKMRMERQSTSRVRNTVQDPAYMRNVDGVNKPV", "assay": "The binding affinity on kappa-opioid receptor using [3H]- U-69,593 as radioligand", "method_in_brief": "as §3"}, "[4]": {"assay": "(§4) Inhibitory concentration was tested on electrically stimulated guinea pig ileal longitudinal muscle using Morphine as mu opioid receptor agonist at 100 nM of the compound", "assay_type": "functional", "method_in_brief": "as §2"}, "[5]": {"assay": "(§5) Inhibitory concentration was tested on electrically stimulated guinea pig ileal longitudinal muscle using ethylketazocine as kappa opioid receptor agonist at 100 nM of the compound", "assay_type": "functional", "method_in_brief": "as §2"}, "[6]": {"assay": "(§6) Inhibitory concentration was tested on electrically stimulated mouse vas deferens using DADLE as delta opioid receptor agonist at 100 nM of the compound", "assay_type": "functional", "method_in_brief": "as §2"}, "[7]": {"target": "T1, Opioid receptors; mu & kappa (Homo sapiens) (UniProt P41145+P35372)", "T1 sequence (P35372 whole entry, looked up)": "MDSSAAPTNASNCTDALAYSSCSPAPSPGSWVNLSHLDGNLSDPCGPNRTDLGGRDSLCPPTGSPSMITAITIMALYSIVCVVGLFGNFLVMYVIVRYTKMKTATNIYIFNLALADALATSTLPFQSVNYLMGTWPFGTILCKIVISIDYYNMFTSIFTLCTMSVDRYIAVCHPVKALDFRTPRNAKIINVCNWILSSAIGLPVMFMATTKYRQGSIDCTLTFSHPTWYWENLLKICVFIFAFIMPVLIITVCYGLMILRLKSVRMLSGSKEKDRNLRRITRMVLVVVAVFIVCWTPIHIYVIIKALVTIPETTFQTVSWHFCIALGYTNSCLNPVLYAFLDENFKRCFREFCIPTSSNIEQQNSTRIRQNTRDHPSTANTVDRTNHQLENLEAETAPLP", "T1 sequence (P41145 whole entry, looked up)": "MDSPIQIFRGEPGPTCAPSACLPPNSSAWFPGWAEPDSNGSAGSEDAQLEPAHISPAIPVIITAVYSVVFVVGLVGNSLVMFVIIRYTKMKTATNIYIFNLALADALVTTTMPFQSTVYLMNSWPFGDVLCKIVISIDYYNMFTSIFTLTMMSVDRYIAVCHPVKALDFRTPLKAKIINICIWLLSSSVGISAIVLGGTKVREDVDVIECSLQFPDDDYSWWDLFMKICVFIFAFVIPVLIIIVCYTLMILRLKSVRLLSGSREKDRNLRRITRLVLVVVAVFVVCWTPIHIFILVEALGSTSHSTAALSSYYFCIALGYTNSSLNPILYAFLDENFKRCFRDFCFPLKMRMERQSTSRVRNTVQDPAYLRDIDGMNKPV", "assay": "Selectivity ratio of mu opioid receptor to that of kappa opioid receptor", "assay_type": "protein assay"}, "[8]": {"target": "Kappa-type opioid receptor (Cavia porcellus) (UniProt P41144)", "sequence (P41144 whole entry)": "as the sequence (P41144 whole entry) above", "assay": "(§7) Selectivity ratio of kappa opioid receptor to that of delta opioid receptor"}, "[9]": {"target": "Kappa-type opioid receptor (Cavia porcellus) (UniProt P41144)", "assay": "(§8) Selectivity ratio of kappa opioid receptor to that of mu opioid receptor"}, "[10]": {"target": "Delta-type opioid receptor (Mus musculus) (UniProt P32300)", "sequence (P32300 whole entry)": "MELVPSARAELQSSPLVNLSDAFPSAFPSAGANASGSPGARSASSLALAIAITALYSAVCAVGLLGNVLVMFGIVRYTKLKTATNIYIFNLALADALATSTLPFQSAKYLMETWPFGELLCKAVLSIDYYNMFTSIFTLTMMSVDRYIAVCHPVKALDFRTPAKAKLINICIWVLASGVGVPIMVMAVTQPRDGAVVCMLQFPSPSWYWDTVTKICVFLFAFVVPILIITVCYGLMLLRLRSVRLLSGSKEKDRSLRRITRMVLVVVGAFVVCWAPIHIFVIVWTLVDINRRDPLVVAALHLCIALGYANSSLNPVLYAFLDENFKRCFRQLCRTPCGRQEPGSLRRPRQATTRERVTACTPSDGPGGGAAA", "assay": "as §6", "assay_type": "functional", "method_in_brief": "as §2"}, "[11]": {"target": "Mu-type opioid receptor (Cavia porcellus) (UniProt P97266)", "sequence (P97266 whole entry)": "as the sequence (P97266 whole entry) above", "assay": "as §4", "assay_type": "functional", "method_in_brief": "as §2"}, "[12]": {"target": "Kappa-type opioid receptor (Cavia porcellus) (UniProt P41144)", "assay": "as §5", "assay_type": "functional", "method_in_brief": "as §2"}, "[13]": {"target": "Kappa-type opioid receptor (Cavia porcellus) (UniProt P41144)", "assay": "as §1", "assay_type": "functional", "method_in_brief": "as §2"}, "[14]": {"test_system": "Opioid receptors; delta & kappa", "assay": "Selectivity ratio of delta opioid receptor to that of kappa opioid receptor", "assay_type": "protein assay"}, "[15]": {"target": "T1, Opioid receptors; mu & kappa (Homo sapiens)", "assay": "as §8", "assay_type": "protein assay"}, "[16]": {"target": "Opioid receptors; delta & kappa (Homo sapiens) (UniProt P41145+P41143)", "sequence (P41143 whole entry, looked up)": "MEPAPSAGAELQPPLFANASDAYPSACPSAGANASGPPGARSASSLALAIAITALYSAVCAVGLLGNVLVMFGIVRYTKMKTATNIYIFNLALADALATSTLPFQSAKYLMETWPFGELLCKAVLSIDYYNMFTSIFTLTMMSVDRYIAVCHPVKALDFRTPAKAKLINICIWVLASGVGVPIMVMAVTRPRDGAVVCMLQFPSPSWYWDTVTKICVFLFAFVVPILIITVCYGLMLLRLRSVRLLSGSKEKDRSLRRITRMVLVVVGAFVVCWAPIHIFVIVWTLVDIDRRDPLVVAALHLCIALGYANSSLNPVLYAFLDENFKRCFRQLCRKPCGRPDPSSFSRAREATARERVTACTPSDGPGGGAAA", "sequence (P41145 whole entry, looked up)": "as the sequence (P41145 whole entry, looked up) above", "assay": "as §7", "assay_type": "protein assay"}},
  "data": [
    {"smiles": "Oc1ccc2c3c1O[C@H]1c4[nH]c5c(c4C[C@@]4(O)[C@@H](C2)N(CC2CC2)CC[C@]314)C[C@@]1(O)[C@H]2Cc3ccc(O)c4c3[C@@]1(CCN2CC1CC1)[C@H]5O4", "values": [
      {"measurement": "Ke", "setting": "[1]", "result": 0.55, "unit": "nM"}
    ]},
    {"smiles": "CCCCN1CC[C@]23c4c5ccc(O)c4O[C@H]2c2[nH]c4c(c2C[C@@]3(O)[C@H]1C5)C[C@@]1(O)[C@H]2Cc3ccc(O)c5c3[C@@]1(CCN2CC1CC1)[C@H]4O5", "values": [
      {"measurement": "Ki", "setting": "[2]", "result": 73, "unit": "nM"},
      {"measurement": "Ki", "setting": "[3]", "result": 0.04, "unit": "nM"},
      {"measurement": "Ratio", "setting": "[4]", "result": 1.8},
      {"measurement": "Ratio", "setting": "[5]", "result": 61},
      {"measurement": "Ratio", "setting": "[6]", "result": 1.9},
      {"measurement": "Ratio", "setting": "[7]", "result": 1820},
      {"measurement": "Ke", "setting": "[1]", "result": 1.7, "unit": "nM"}
    ]},
    {"smiles": "Oc1ccc2c3c1O[C@H]1c4[nH]c5c(c4C[C@@]4(O)[C@@H](C2)N(CCc2ccccc2)CC[C@]314)C[C@@]1(O)[C@H]2Cc3ccc(O)c4c3[C@@]1(CCN2CC1CC1)[C@H]5O4", "values": [
      {"measurement": "Ratio", "setting": "[8]", "result": 181},
      {"measurement": "Ratio", "setting": "[9]", "result": 24},
      {"measurement": "Ratio", "setting": "[10]", "result": 2.4},
      {"measurement": "Ratio", "setting": "[11]", "result": 1.8},
      {"measurement": "Ratio", "setting": "[12]", "result": 44},
      {"measurement": "Ke", "setting": "[13]", "result": 2.4, "unit": "nM"}
    ]},
    {"smiles": "O=C(NCCN1CC[C@]23c4c5ccc(O)c4O[C@H]2c2[nH]c4c(c2C[C@@]3(O)C1=C5)C[C@@]1(O)[C@H]2Cc3ccc(O)c5c3[C@@]1(CCN2CC1CC1)[C@H]4O5)OCc1ccccc1", "values": [
      {"measurement": "Ratio", "setting": "[4]", "result": 4.5},
      {"measurement": "Ratio", "setting": "[5]", "result": 26},
      {"measurement": "Ratio", "setting": "[14]", "result": 325},
      {"measurement": "Ratio", "setting": "[15]", "result": 5.7},
      {"measurement": "Ratio", "setting": "[16]", "result": 5.7},
      {"measurement": "Ratio", "setting": "[7]", "result": 194},
      {"measurement": "Ke", "setting": "[1]", "result": 4, "unit": "nM"}
    ]},
    {"smiles": "CC(=O)N1CC[C@]23c4c5ccc(O)c4O[C@H]2c2[nH]c4c(c2C[C@@]3(O)[C@H]1C5)C[C@@]1(O)[C@H]2Cc3ccc(O)c5c3[C@@]1(CCN2CC1CC1)[C@H]4O5", "values": [
      {"measurement": "Ratio", "setting": "[8]", "result": 1.5},
      {"measurement": "Ratio", "setting": "[9]", "result": 2.4},
      {"measurement": "Ratio", "setting": "[10]", "result": 2.8},
      {"measurement": "Ratio", "setting": "[11]", "result": 1.8},
      {"measurement": "Ratio", "setting": "[12]", "result": 4.3},
      {"measurement": "Ke", "setting": "[13]", "result": 30.3, "unit": "nM"}
    ]},
    {"smiles": "Oc1ccc2c3c1O[C@H]1c4[nH]c5c(c4C[C@@]4(O)[C@@H](C2)NCC[C@]314)C[C@@]1(O)[C@H]2Cc3ccc(O)c4c3[C@@]1(CCN2CC1CC1)[C@H]5O4", "values": [
      {"measurement": "Ratio", "setting": "[8]", "result": 4.8},
      {"measurement": "Ratio", "setting": "[9]", "result": 22},
      {"measurement": "Ratio", "setting": "[10]", "result": 8.5},
      {"measurement": "Ratio", "setting": "[11]", "result": 1.9},
      {"measurement": "Ratio", "setting": "[12]", "result": 41},
      {"measurement": "Ke", "setting": "[13]", "result": 2.5, "unit": "nM"}
    ]},
    {"smiles": "CCN1CC[C@]23c4c5ccc(O)c4O[C@H]2c2[nH]c4c(c2C[C@@]3(O)[C@H]1C5)C[C@@]1(O)[C@H]2Cc3ccc(O)c5c3[C@@]1(CCN2CC1CC1)[C@H]4O5", "values": [
      {"measurement": "Ratio", "setting": "[8]", "result": 3.5},
      {"measurement": "Ratio", "setting": "[9]", "result": 14},
      {"measurement": "Ratio", "setting": "[10]", "result": 6.3},
      {"measurement": "Ratio", "setting": "[11]", "result": 1.6},
      {"measurement": "Ratio", "setting": "[12]", "result": 22},
      {"measurement": "Ke", "setting": "[13]", "result": 4.7, "unit": "nM"}
    ]},
    {"smiles": "NCCN1CC[C@]23c4c5ccc(O)c4O[C@H]2c2[nH]c4c(c2C[C@@]3(O)[C@H]1C5)C[C@@]1(O)[C@H]2Cc3ccc(O)c5c3[C@@]1(CCN2CC1CC1)[C@H]4O5", "values": [
      {"measurement": "Ki", "setting": "[2]", "result": 46, "unit": "nM"},
      {"measurement": "Ki", "setting": "[3]", "result": 3.4, "unit": "nM"},
      {"measurement": "Ratio", "setting": "[4]", "result": 1.6},
      {"measurement": "Ratio", "setting": "[5]", "result": 20},
      {"measurement": "Ratio", "setting": "[6]", "result": 1.9},
      {"measurement": "Ratio", "setting": "[14]", "result": 41},
      {"measurement": "Ratio", "setting": "[15]", "result": 12.5},
      {"measurement": "Ratio", "setting": "[16]", "result": 10},
      {"measurement": "Ratio", "setting": "[7]", "result": 14},
      {"measurement": "Ke", "setting": "[1]", "result": 5.1, "unit": "nM"}
    ]},
    {"smiles": "N=C(N)NCCN1CC[C@]23c4c5ccc(O)c4O[C@H]2c2[nH]c4c(c2C[C@@]3(O)[C@H]1C5)C[C@@]1(O)[C@H]2Cc3ccc(O)c5c3C1(CCN2CC1CC1)[C@H]4O5", "values": [
      {"measurement": "Ki", "setting": "[2]", "result": 50, "unit": "nM"},
      {"measurement": "Ki", "setting": "[3]", "result": 0.59, "unit": "nM"},
      {"measurement": "Ratio", "setting": "[4]", "result": 1.7},
      {"measurement": "Ratio", "setting": "[5]", "result": 27},
      {"measurement": "Ratio", "setting": "[6]", "result": 1},
      {"measurement": "Ratio", "setting": "[14]", "result": 63},
      {"measurement": "Ratio", "setting": "[15]", "result": 15},
      {"measurement": "Ratio", "setting": "[16]", "result": 27},
      {"measurement": "Ratio", "setting": "[7]", "result": 85},
      {"measurement": "Ke", "setting": "[1]", "result": 3.8, "unit": "nM"}
    ]},
    {"smiles": "NCC(=O)NCC(=O)N1CC[C@]23c4c5ccc(O)c4O[C@H]2c2[nH]c4c(c2C[C@@]3(O)[C@H]1C5)C[C@@]1(O)[C@H]2Cc3ccc(O)c5c3[C@@]1(CCN2CC1CC1)[C@H]4O5", "values": [
      {"measurement": "Ki", "setting": "[2]", "result": 66, "unit": "nM"},
      {"measurement": "Ki", "setting": "[3]", "result": 21, "unit": "nM"},
      {"measurement": "Ratio", "setting": "[4]", "result": 2},
      {"measurement": "Ratio", "setting": "[5]", "result": 9.6},
      {"measurement": "Ratio", "setting": "[6]", "result": 0.67},
      {"measurement": "Ratio", "setting": "[14]", "result": "> 15"},
      {"measurement": "Ratio", "setting": "[15]", "result": 4.8},
      {"measurement": "Ratio", "setting": "[7]", "result": 3},
      {"measurement": "Ke", "setting": "[1]", "result": 11.7, "unit": "nM"}
    ]},
    {"smiles": "CCCCCN1CC[C@]23c4c5ccc(O)c4O[C@H]2c2[nH]c4c(c2C[C@@]3(O)[C@H]1C5)C[C@@]1(O)[C@H]2Cc3ccc(O)c5c3[C@@]1(CCN2CC1CC1)[C@H]4O5", "values": [
      {"measurement": "Ratio", "setting": "[8]", "result": 8.7},
      {"measurement": "Ratio", "setting": "[9]", "result": 8.7},
      {"measurement": "Ratio", "setting": "[10]", "result": 3.1},
      {"measurement": "Ratio", "setting": "[11]", "result": 3.1},
      {"measurement": "Ratio", "setting": "[12]", "result": 27},
      {"measurement": "Ke", "setting": "[13]", "result": 3.8, "unit": "nM"}
    ]},
    {"smiles": "NCC(=O)N1CC[C@]23c4c5ccc(O)c4O[C@H]2c2[nH]c4c(c2C[C@@]3(O)[C@H]1C5)C[C@@]1(O)[C@H]2Cc3ccc(O)c5c3[C@@]1(CCN2CC1CC1)[C@H]4O5", "values": [
      {"measurement": "Ratio", "setting": "[8]", "result": 5.4},
      {"measurement": "Ratio", "setting": "[9]", "result": 8.4},
      {"measurement": "Ratio", "setting": "[10]", "result": 2.2},
      {"measurement": "Ratio", "setting": "[11]", "result": 1.4},
      {"measurement": "Ratio", "setting": "[12]", "result": 11.8},
      {"measurement": "Ke", "setting": "[13]", "result": 9.3, "unit": "nM"}
    ]}
  ]
}
